PLC-gamma1 inh = PLC-gamma1 enzyme inhibitors, primary screen, biochemical, fluorescence, purified enzyme. inhibition, % at 12.2 µM. 1-phosphatidylinositol 4,5-bisphosphate phosphodiesterase gamma-1 (Homo sapiens), P19174. fluorogenic substrate. 370,000 tested, 0.84% active. AID 720700, 2013
PLCb3 inh = human PLC-beta3 inhibitors, primary screen, biochemical, fluorescence | Purified PLC-beta3, fluorogenic substrate | inhibition, % at 12.2 µM | 370,000 tested, 0.18% active | AID 720704, 2013; in the data active means inhibition above about 11%
Target sequence (Q01970 whole entry, looked up): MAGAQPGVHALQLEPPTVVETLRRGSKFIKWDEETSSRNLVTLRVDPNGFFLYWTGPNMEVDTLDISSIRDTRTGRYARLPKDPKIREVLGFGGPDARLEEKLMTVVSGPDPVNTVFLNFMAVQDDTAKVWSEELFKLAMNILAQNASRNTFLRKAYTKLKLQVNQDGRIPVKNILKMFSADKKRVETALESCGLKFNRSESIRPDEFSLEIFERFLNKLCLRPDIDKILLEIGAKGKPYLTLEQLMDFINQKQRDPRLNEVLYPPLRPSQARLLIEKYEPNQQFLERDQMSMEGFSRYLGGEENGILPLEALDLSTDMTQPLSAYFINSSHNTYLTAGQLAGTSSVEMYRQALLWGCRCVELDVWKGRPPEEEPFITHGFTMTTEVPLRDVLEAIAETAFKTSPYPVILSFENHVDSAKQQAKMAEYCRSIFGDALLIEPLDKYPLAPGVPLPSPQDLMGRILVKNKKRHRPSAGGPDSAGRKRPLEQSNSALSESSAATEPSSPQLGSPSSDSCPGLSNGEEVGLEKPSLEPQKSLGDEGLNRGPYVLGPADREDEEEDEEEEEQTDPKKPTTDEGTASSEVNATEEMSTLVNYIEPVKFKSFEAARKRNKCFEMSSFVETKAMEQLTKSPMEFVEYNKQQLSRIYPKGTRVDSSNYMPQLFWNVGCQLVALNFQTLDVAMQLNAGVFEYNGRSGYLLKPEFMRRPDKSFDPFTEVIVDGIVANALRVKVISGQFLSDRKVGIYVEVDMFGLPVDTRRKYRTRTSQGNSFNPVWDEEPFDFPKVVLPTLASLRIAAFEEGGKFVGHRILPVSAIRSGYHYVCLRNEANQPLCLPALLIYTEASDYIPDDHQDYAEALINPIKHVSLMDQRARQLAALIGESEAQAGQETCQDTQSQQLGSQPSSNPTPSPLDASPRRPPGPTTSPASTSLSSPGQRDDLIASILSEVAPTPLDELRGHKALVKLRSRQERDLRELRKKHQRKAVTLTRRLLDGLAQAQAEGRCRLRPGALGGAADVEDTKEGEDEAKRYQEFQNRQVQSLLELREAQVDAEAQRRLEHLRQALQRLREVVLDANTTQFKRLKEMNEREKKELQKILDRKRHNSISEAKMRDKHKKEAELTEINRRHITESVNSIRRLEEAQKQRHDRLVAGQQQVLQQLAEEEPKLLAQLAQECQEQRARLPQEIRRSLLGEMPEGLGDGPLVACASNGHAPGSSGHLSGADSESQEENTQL
FID counter = compounds displacing fluorescent DNA intercalator, primary screen, artefact control for HCV NS3 helicase inhibitor project, biochemical, FID fluorescence | DNA fluorescent intercalator displacement | inhibition, % at 7.9 µM | 290,000 tested, 0.17% active | AID 1845, 2009; in the data active means inhibition above about 37%;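 further: higher means more ethidium bromide displaced from hairpin DNA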
Tn7 DDE FP = inhibitors of Tn7 peptide binding to fibrin DD(E), primary screen, biochemical, fluorescence polarization, human fibrin, Tn7 probe; Fibrinogen beta chain (Homo sapiens), P02675; FP displacement of FITC-Tn7 peptide from fibrin DD(E); 0% = median of compound wells per plate; inhibition, % at 8.3 µM; 370,000 tested, 0.13% active; AID 720508, 2013;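 active means inhibition above the mean of compounds falling within the control limits plus 3 SD of them, cut at about 14% in these data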
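Test system – human fibrin DD(E) · Times – 10 min preincubation, 3 h with tracer, room temperature · Detection – fluorescence polarization of the labelled Tn7 tracer · Measure – percent inhibition normalized to high-control wells · Benchmarks – high control wells with 10 µM unlabelled Aha-Tn7 peptide (full inhibition) · Repeats – singlicate testing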
DDE Tn6 FP inh = inhibitors of Tn6 peptide binding to fibrin DD(E), primary screen, biochemical, fluorescence polarization, human fibrin, Tn6 probe. Fibrinogen beta chain (Homo sapiens), P02675. Fibrin DD(E) TRITC-Tn6 fluorescence polarization displacement. inhibition, % at 8.3 µM. 370,000 tested, 0.21% active;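 active means inhibition above a per-campaign cutoff: mean of compounds within control limits plus 3 SD, cut at about 15% in these data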
PLCgamma1 ctr = PLC-gamma1 enzyme inhibitors, counter-screen for PLC-beta3 inhibitor project, biochemical, fluorescence. AID 743258, 2014. shares compounds with PLC-gamma1 inh. purified PLC-gamma1, fluorogenic substrate. inhibition, % at 12.3 µM. 3,300 tested, 3.1% active
PLCb3 confirm = PLC-beta3 inhibitor confirmation, biochemical, fluorescence, purified enzyme. 3,300 tested, 1% active. shares compounds with PLC-gamma1 inh. AID 743261, 2014. inhibition, % at 12.3 µM. fluorogenic substrate fluorescence; in the data active means inhibition above about 11%
Hits are given with their value; - = inactive; . = no result given. Compounds with a hit are over-represented: about 1.4% of the library has one in this group of screens. Unless noted, no stated cut-off is given here; in the data, active means inhibition above about 9.5%; inactive means the rest.

SMILES	PLC-gamma1 inh	PLCb3 inh	FID counter	Tn7 DDE FP	DDE Tn6 FP inh	PLCgamma1 ctr	PLCb3 confirm
COc1ccc(CC(N)c2csc(Nc3ccc(S(C)(=O)=O)cc3)n2)cc1 (configuration not stated)	-	-	.	-	-	.	.
CCS(=O)(=O)c1ccc2c(c1)N(S(=O)(=O)c1ccc(C)cc1)CC(C(=O)O)O2 (configuration not stated)	-	-	-	-	-	.	.
CCC(OC(=O)C(NC(=O)c1ccccc1)c1ccccc1)C(=O)Nc1cc(C)on1 (configuration not stated)	12.4	-	-	-	-	-	-
Fc1ccc(N/N=C/c2cccnc2)c(F)c1	-	-	-	-	-	.	.
CN(CC(=O)Nc1ccccc1Cl)C(=O)CSc1nncs1	10	-	.	-	-	-	-
Cc1cc(C)c(OCC(=O)OC(C)C(=O)NC2CC2)c(C)c1 (configuration not stated)	-	-	-	-	-	.	.
COc1cc(OC)cc(C(=O)N/N=C2/SCC(=O)N2Cc2ccco2)c1	-	-	-	-	-	.	.
CC(=O)NCCNC(=O)c1ccc(Sc2ccccc2)c([N+](=O)[O-])c1	-	-	-	-	-	.	.
COCCNC(=O)CN(C(=O)CCC(=O)Nc1ccccn1)c1cc(C)ccc1C	13	-	-	-	-	-	-
c1ccc(Cn2ncc3c(N4CCN(c5ccccc5)CC4)ncnc32)cc1	11	-	.	-	-	-	-
O=S(=O)(CS(=O)(=O)c1ccccc1Br)c1ccccc1Br	22	-	.	-	-	17	-
Cc1oc(-c2cccc(Cl)c2)nc1CN1CCC(C(=O)NCc2ccco2)CC1	-	-	-	-	-	.	.
O=C(NCCc1nccs1)C1CCC(=O)N(Cc2cccc(C(F)(F)F)c2)C1 (configuration not stated)	13	-	-	-	-	-	-
CC(C)COC(=O)Nc1ccc(C(=O)O)cc1	-	13	-	-	-	-	-
Cc1ccc2c(=O)[nH]c(Nc3nc(C)cc(-c4ccccc4)n3)nc2c1	10.6	-	-	-	-	-	-
CN(C)c1ccc(O)c2c1CC1CC3[C@@H](N(C)C)C(=O)C(C(N)=O)=C(O)[C@]3(O)C(=O)C1=C2O (some centres not stated)	16.5	-	-	-	-	-	-
Cc1ccc(C(=O)OCC(=O)Nc2ccccc2C(F)(F)F)cc1S(=O)(=O)N1CCOCC1	-	10.9	-	-	-	-	-
CS(=O)(=O)c1ccc(NC(=O)c2cc3c(cc2Cl)N2CCCCCC2=NS3(=O)=O)cc1	-	-	.	-	-	.	.
NC(=O)CCn1cnc2ccccc21	-	-	-	-	-	.	.
CC1=NN(c2ccccc2)C(=O)/C1=C\c1cn(-c2ccccc2)nc1C	-	-	-	-	-	.	.
Cc1cc(C)cc(Nc2nc3ccccc3c(=O)[nH]2)c1	-	-	-	-	-	.	.
COc1ccc(COC(=O)N/C=C/c2ccco2)cc1	-	-	-	-	-	.	.
Nc1ncnc2c1ncn2[C@@H]1O[C@H](COP(=O)(O)O)[C@@H](O)[C@H]1O	39	-	-	-	-	48	-
Cc1cccc(-n2cc(CN(C)Cc3nccn3C)c(-c3cccc(F)c3)n2)c1	11	-	-	-	-	-	-
CCN(CC(=O)Nc1cc(Cl)ccc1C)C(=O)C1CC1	14	-	.	-	-	-	-
SMILES	PLC-gamma1 inh	PLCb3 inh	FID counter	Tn7 DDE FP	DDE Tn6 FP inh	PLCgamma1 ctr	PLCb3 confirm
O=C(Nc1ccc(Cl)cc1)C1CC2CCCC(C1)C2=O (configuration not stated)	-	-	-	-	-	.	.
COc1ccc(NS(=O)(=O)c2cn(C)cn2)cc1	-	-	-	-	-	.	.
CCC(OC(=O)c1ccco1)C(=O)NCc1ccc(OC)cc1 (configuration not stated)	-	-	-	-	-	.	.
O=C(Cc1ccc(Cl)cc1)NN1C(=O)c2ccccc2C1=O	11	-	-	-	-	-	-
COc1ccc(Nc2nc(C(=O)N(CCO)Cc3ccccc3)cs2)cc1	-	-	-	-	-	.	.
NCCC(=O)NC[C@H]1O[C@@H](n2cnc3c(N)ncnc32)[C@H](O)[C@@H]1O	-	-	.	-	-	.	.
CCOC(=O)C1CCN(C(=O)CCn2c(=O)oc3ccccc32)CC1	9.6	-	.	-	-	-	-
CC(C)(C)OC(=O)NCc1ccc(CNC(=O)c2nc[nH]c2C(=O)N2CCN(c3ccccc3)CC2)cc1	-	-	.	-	-	.	.
CC(C)CC(NC(=O)c1ccccc1)C(=O)OCC(=O)Nc1ccc(Br)cn1 (configuration not stated)	10.7	-	-	-	-	-	-
CCN(CC)CC(O)Cn1c2ccccc2c2ccccc21 (configuration not stated)	12	-	-	-	-	-	-
O=C(COc1ccc(S(=O)(=O)N2CCOCC2)cc1)NC1CC1	10.1	-	-	-	-	-	-
CC(C)(C)C(=O)CSc1nnc(-c2cccs2)n1CC1CCCO1 (configuration not stated)	-	-	-	-	-	.	.
Cn1c(CNC(=O)C2CCC(=O)N(CCc3cccc(F)c3)C2)nc2ccccc21 (configuration not stated)	-	-	-	-	-	.	.
CCCc1cc(=O)oc2c(C)c(OCC(=O)N3CCC[C@@H]3C(=O)O)ccc12	-	-	-	-	-	.	.
CCOC(=O)Cc1csc(SCC(=O)c2c(N)n(CC(C)C)c(=O)n(C)c2=O)n1	10.4	-	-	-	-	-	-
COC(=O)c1ccc(NC(=O)CN(C)S(=O)(=O)c2ccc(OC)c(C)c2)cc1	9.6	-	-	-	-	-	-
O=C(OCC(CO)OC(CO)n1ccc(=O)[nH]c1=O)c1ccccc1 (configuration not stated)	-	-	-	-	-	.	.
CCOC(=O)Cn1c(CN2CCN(C(=O)c3ccco3)CC2)nc2c1c(=O)n(C)c(=O)n2C	-	-	-	-	-	.	.
COC(=O)C1=CN(c2cccc(OCc3ccccc3)c2)C(N)=C(C#N)C1c1cccc(OC)c1OC (configuration not stated)	-	-	.	-	-	.	.
N#Cc1ccc(Cl)cc1NC(=O)CNc1cccc(S(=O)(=O)N2CCCC2)c1	-	-	.	-	-	.	.
COc1ccc(Cl)cc1S(=O)(=O)N(C)CC(=O)NCc1ccccn1	9.6	-	-	-	-	-	-
O=C(CNC(=O)c1cccc(F)c1)OCC(=O)N1CCCc2ccccc21	12	-	-	-	-	-	-
CC(C)(C)OC(=O)NCc1cc(F)ccc1/C=C/S(=O)(=O)NC1CCCC1	9.8	-	.	-	-	-	-
CCOC(=O)c1c(NC(=O)c2ccc(C)cc2)sc2c1CC(C)(C)NC2(C)C	.	.	-	.	.	.	.
